Data: ChEMBL document CHEMBL1141590, “Development of peptidomimetics with a vinyl sulfone warhead as irreversible falcipain-2 inhibitors” (J Med Chem, 2008)

What was measured:
Plasmodium falciparum = assay: Antiplasmodial activity against Plasmodium falciparum 3D7 after 72 hrs in Malstat assay; assay type: functional, organism-based; settings: 3D7, 72 h
Summary of the method: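 Synchronized ring-stage P. falciparum 3D7 plated at 1% parasitemia with compounds (in DMSO) at 1 nM–100 µM; 0.5% v/v DMSO alone as negative control. Cultured in vitro 72 h, then viability read by Malstat assay (parasite lactate dehydrogenase activity); dose-dependent effect quantified.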

Falcipain 2 = molecular target: T1, Falcipain 2 (Plasmodium falciparum, UniProt Q9N6S8); assay: (§1) Inhibition of Plasmodium falciparum recombinant falcipain-2
T1 sequence (Q9N6S8 whole entry): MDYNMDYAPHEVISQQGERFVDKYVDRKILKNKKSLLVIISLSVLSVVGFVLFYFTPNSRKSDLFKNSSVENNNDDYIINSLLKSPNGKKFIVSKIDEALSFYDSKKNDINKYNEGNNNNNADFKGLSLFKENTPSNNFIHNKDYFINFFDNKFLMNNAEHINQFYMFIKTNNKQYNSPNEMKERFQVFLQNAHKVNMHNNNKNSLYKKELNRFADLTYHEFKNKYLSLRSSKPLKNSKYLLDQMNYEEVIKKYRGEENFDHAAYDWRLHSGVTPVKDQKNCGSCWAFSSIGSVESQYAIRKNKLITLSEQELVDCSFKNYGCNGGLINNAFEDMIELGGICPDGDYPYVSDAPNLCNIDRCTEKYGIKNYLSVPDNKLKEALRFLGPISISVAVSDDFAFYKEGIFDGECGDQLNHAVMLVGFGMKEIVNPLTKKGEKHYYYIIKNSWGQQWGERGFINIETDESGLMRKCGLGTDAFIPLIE
Summary of the method: (§2)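 Recombinant FP-2 in 100 mM sodium acetate pH 5.5, 10 mM DTT; Cbz-Phe-Arg-AMC 32 µM, fluorescence (ex 365/em 460 nm) monitored continuously 20 min at room temperature. Seven inhibitor levels within 0–10 µM; kobs from progress-curve fits, hyperbolic fit gave kinac and Kiapp, corrected with Km 21.5 µM; k2nd = kinac/Kinac. Two independent runs, each in duplicate.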

[1] = molecular target: T2, Falcipain 2 (Plasmodium falciparum) (UniProt Q9N6S8); assay: as §1; summary of the method: as §2
T2 sequence (whole entry): T1 sequence (Q9N6S8 whole entry)

Cathepsin B = Cathepsin B (Homo sapiens, UniProt P07858); assay: Inhibition of human cathepsin B
Summary of the method: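 Cathepsin B continuous progress-curve assay with Cbz-Phe-Arg-AMC at 80 µM; Kiapp corrected to zero substrate using Km 150 µM to give Kinac. Two independent runs, each in duplicate.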

Procathepsin L = Procathepsin L (Homo sapiens, UniProt P07711); assay: Inhibition of human cathepsin L
Summary of the method: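 Cathepsin L continuous progress-curve assay with Cbz-Phe-Arg-AMC at 5 µM; Kiapp corrected to zero substrate using Km 6.5 µM to give Kinac. Two independent runs, each in duplicate.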

Row | SMILES | IC50 (Plasmodium falciparum) [µM] | Ki (Falcipain 2) [µM] | Kinact [1] [min⁻¹] | Ki (Cathepsin B) [µM] | Kinact (Cathepsin B) [min⁻¹] | IC50 (Falcipain 2) [µM] | Ki (Procathepsin L) [µM] | Kinact (Procathepsin L) [min⁻¹]
1 | COc1ccc(S(=O)(=O)/C=C/[C@H](CCc2ccccc2)NC(=O)CN2C(=O)[C@@H](COC(=O)Nc3ccc(Cl)cc3C(F)(F)F)N=C(c3ccccc3)c3ccccc32)cc1 | 59.6 | 0.053 | 0.034 | 3.3 | 0.045 |  |  | 
2 | CS(=O)(=O)/C=C/CNC(=O)CN1C(=O)[C@@H](COC(=O)Nc2ccc(Cl)cc2C(F)(F)F)N=C(c2ccccc2)c2ccccc21 | 18.1 | 0.37 | 0.059 | 11 | 0.048 | 8 |  | 
3 | O=C(CN1C(=O)[C@@H](COC(=O)Nc2ccc(Cl)cc2C(F)(F)F)N=C(c2ccccc2)c2ccccc21)NC/C=C/S(=O)(=O)c1ccccc1 | 23.1 | 0.14 | 0.033 | 4.6 | 0.047 | 8 | 21.9 | 0.16
4 | O=C(CN1C(=O)[C@@H](COC(=O)Nc2ccc(Cl)cc2C(F)(F)F)N=C(c2ccccc2)c2ccccc21)N[C@H]1CC(=O)OC1O (some centres not stated) |  |  |  |  |  | 8 |  | 
5 | CS(=O)(=O)/C=C/[C@H](CCc1ccccc1)NC(=O)CN1C(=O)[C@@H](COC(=O)Nc2ccc(Cl)cc2C(F)(F)F)N=C(c2ccccc2)c2ccccc21 | 55.4 | 0.39 | 0.16 | 14.5 | 0.064 | 8 |  | 
6 | O=C(CN1C(=O)[C@@H](COC(=O)Nc2ccc(Cl)cc2C(F)(F)F)N=C(c2ccccc2)c2ccccc21)N[C@H](/C=C/S(=O)(=O)c1ccccc1)CCc1ccccc1 | 9.2 | 0.6 | 0.11 | 3.1 | 0.039 |  | 7 | 0.12
7 | CCS(=O)(=O)/C=C/[C@H](CCc1ccccc1)NC(=O)CN1C(=O)[C@@H](COC(=O)Nc2ccc(Cl)cc2C(F)(F)F)N=C(c2ccccc2)c2ccccc21 | 9.1 | 0.32 | 0.1 | 4.4 | 0.045 |  | 13.5 | 0.1
8 | COc1ccc(S(=O)(=O)/C=C/CNC(=O)CN2C(=O)C(COC(=O)Nc3ccc(Cl)cc3C(F)(F)F)N=C(c3ccccc3)c3ccccc32)cc1 (configuration not stated) | > 100 | 0.12 | 0.031 | 5.9 | 0.059 | 8 | 14 | 0.1
9 | CCS(=O)(=O)/C=C/CNC(=O)CN1C(=O)[C@@H](COC(=O)Nc2ccc(Cl)cc2C(F)(F)F)N=C(c2ccccc2)c2ccccc21 | 56.6 | 0.11 | 0.027 | 4.3 | 0.039 | 8 |  | 
10 | CC(C)C[C@H](NC(=O)[C@H]1O[C@@H]1C(=O)O)C(=O)NCCCCN=C(N)N [E-64] | 5.3 | 0.29 | 0.46 |  |  |  |  | 
